Test results as given in ChEMBL document CHEMBL3860025, “Antiproliferative and Anti-inflammatory Withanolides from Physalis angulata” (J Nat Prod, 2016).
pIC50: −log10 of the molar value.

How the values were obtained:
[1] = Antiinflammatory activity in mouse RAW264.7 cells assessed as inhibition of LPS-induced nitric oxide production after 24 hrs by Griess assay; type: functional, cell-based; details: RAW264.7, 24 h
Method in brief: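 RAW 264.7 macrophages seeded at 1 × 10^6 cells/well, then incubated 24 h at 37 °C with LPS (1 μg/mL), with or without test compounds. NO measured by Griess reagent (0.1% N-(1-naphthyl)ethylenediamine plus 1% sulfanilamide in 5% H3PO4), absorbance at 540 nm. NO concentration and inhibition rate calculated from a standard curve. Hydrocortisone served as positive control.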

[2] = Antiproliferative activity against human 22Rv1 cells assessed as inhibition of cell viability after 48 hrs by MTT reduction assay; type: functional, cell-based, CWR22R; details: 22Rv1, 48 h
Method in brief: (§1)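 Cells grown in RPMI-1640 or EMEM with 10% FBS at 37 °C under 5% CO2. Seeded at 1 × 10^4 cells/well for 12 h, then exposed to a range of compound concentrations for 48 h. Viability read by MTT reduction. 5-Fluorouracil was the positive control. Each assay was repeated three times, and IC50 reported as mean ± SD.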

[3] = Antiproliferative activity against human ACHN cells assessed as inhibition of cell viability after 48 hrs by MTT reduction assay; type: functional, cell-based; method in brief: as §1
[4] = Antiproliferative activity against human A375-S2 cells assessed as inhibition of cell viability after 48 hrs by MTT reduction assay; type: functional, cell-based; details: A375-S2, 48 h; method in brief: as §1
[5] = Antiproliferative activity against human A498 cells assessed as inhibition of cell viability after 48 hrs by MTT reduction assay; type: functional, cell-based; details: A498, 48 h; method in brief: as §1
[6] = Antiproliferative activity against human 786-0 cells assessed as inhibition of cell viability after 48 hrs by MTT reduction assay; type: functional, cell-based; details: 786-0, 48 h; method in brief: as §1
[7] = Antiproliferative activity against human C4-2B cells assessed as inhibition of cell viability after 48 hrs by MTT reduction assay; type: functional, cell-based; details: LNCaP C4-2B; method in brief: as §1

SMILES	pIC50 [1]	pIC50 [2]	pIC50 [3]	pIC50 [4]	pIC50 [5]	pIC50 [6]	pIC50 [7]
CO[C@@H]1C=C([C@H](C)[C@H]2CC(C)=C(C)C(=O)O2)[C@@]2(C)CC[C@H]3[C@@H](C[C@@H](O)[C@@]4(O)CC=CC(=O)[C@]34C)[C@@]12O	4.73	< 5.00	< 5.00	< 5.00	< 5.00	< 5.00	< 5.00
CC(=O)O[C@H]1C[C@H]([C@H](C)[C@H]2CC(C)=C(C)C(=O)O2)[C@@]2(C)CC[C@H]3[C@@H](C[C@H]4O[C@]45CC=CC(=O)[C@]35C)[C@@]12O	5.87	6.05	6.14	5.13	6.15	6.41	6.31
CC1=C(C)C(=O)O[C@@H]([C@@H](C)C2=C[C@@H](O)[C@]3(O)[C@@H]4C[C@@H](O)[C@@]5(O)CC=CC(=O)[C@]5(C)[C@H]4CC[C@]23C)C1	4.42	< 5.00	< 5.00	< 5.00	< 5.00	< 5.00	< 5.00
CO[C@]12CC=CC(=O)[C@]1(C)[C@H]1CC[C@@]3(C)[C@](O)([C@@H](OC(C)=O)C[C@@]3(O)[C@H](C)[C@H]3CC(C)=C(C)C(=O)O3)[C@@H]1C[C@H]2O	5.45	< 5.00	< 5.00	< 5.00	< 5.00	< 5.00	< 5.00
CO[C@H]1CC(=O)[C@]2(C)[C@H]3CC[C@]4(C)C([C@H](C)[C@H]5CC(C)=C(C)C(=O)O5)=C[C@H](OC(C)=O)[C@@]4(O)[C@@H]3C[C@H]3O[C@]32C1	5.25	5.65	5.12	< 5.00	5.33	5.61	5.94
CC(=O)O[C@H]1[C@@H]2O[C@]2([C@H](C)[C@H]2CC(C)=C(C)C(=O)O2)[C@@]2(C)CC[C@H]3[C@@H](C[C@@H](O)[C@@]4(Cl)CC=CC(=O)[C@]34C)[C@@]12O	5.85	5.64	6.11	5.30	6.28	6.16	5.97
CO[C@@H]1CC(=O)[C@]2(C)[C@H]3CC[C@@]4(C)[C@@](O)([C@@H]3C[C@H]3O[C@]32C1)[C@@H](OC(C)=O)[C@@H]1O[C@@]14[C@H](C)[C@H]1CC(C)=C(C)C(=O)O1	5.45	5.93	< 5.00	< 5.00	< 5.00	5.66	5.67
CC1=C(C)C(=O)O[C@@H]([C@@H](C)C2=C[C@H](O)[C@]3(O)[C@@H]4C[C@@H](O)[C@@]5(O)CC=CC(=O)[C@]5(C)[C@H]4CC[C@]23C)C1	4.44	< 5.00	< 5.00	< 5.00	< 5.00	< 5.00	< 5.00
CC(=O)O[C@H]1C=C([C@H](C)[C@H]2CC(C)=C(C)C(=O)O2)[C@@]2(C)CC[C@H]3[C@@H](C[C@H](O)[C@]4(O)CC=CC(=O)[C@]34C)[C@@]12O	4.94	< 5.00	< 5.00	< 5.00	< 5.00	< 5.00	< 5.00
CC(=O)O[C@H]1C[C@@](O)([C@H](C)[C@H]2CC(C)=C(C)C(=O)O2)[C@@]2(C)CC[C@H]3[C@@H](C[C@@H](O)[C@@]4(O)CC=CC(=O)[C@]34C)[C@@]12O	< 4.00	< 5.00	< 5.00	< 5.00	< 5.00	< 5.00	< 5.00
CC(=O)O[C@H]1C[C@@](O)([C@H](C)[C@H]2CC(C)=C(C)C(=O)O2)[C@@]2(C)CC[C@H]3[C@@H](C[C@H]4O[C@]45CC=CC(=O)[C@]35C)[C@@]12O	5.47	5.62	6.40	5.41	6.28	6.28	6.57
CO[C@]12CC=CC(=O)[C@]1(C)[C@H]1CC[C@@]3(C)[C@@](O)([C@@H]1C[C@H]2O)[C@@H](OC(C)=O)[C@@H]1O[C@@]13[C@H](C)[C@H]1CC(C)=C(C)C(=O)O1	5.20	< 5.00	< 5.00	< 5.00	< 5.00	< 5.00	< 5.00
CC(=O)O[C@H]1C=C([C@H](C)[C@H]2CC(C)=C(C)C(=O)O2)[C@@]2(C)CC[C@H]3[C@@H](C[C@@H](O)[C@@]4(O)C[C@@H](O)CC(=O)[C@]34C)[C@@]12O	< 4.00	< 5.00	< 5.00	< 5.00	< 5.00	< 5.00	< 5.00
CC(=O)O[C@H]1[C@@H]2O[C@]2([C@H](C)[C@H]2CC(C)=C(C)C(=O)O2)[C@@]2(C)CC[C@H]3[C@@H](C[C@@H](O)[C@@]4(O)CC=CC(=O)[C@]34C)[C@@]12O	4.23	< 5.00	< 5.00	< 5.00	< 5.00	< 5.00	< 5.00
CC1=C(C)C(=O)O[C@@H]([C@]2(C)OC(=O)[C@]34CC[C@H]5[C@@H](CC=C6CC=CC(=O)[C@@]65C)[C@@](O)(O3)[C@@H](O)C[C@H]24)C1	4.59	< 5.00	< 5.00	< 5.00	< 5.00	< 5.00	< 5.00
CC(=O)O[C@H]1C=C([C@H](C)[C@H]2CC(C)=C(C)C(=O)O2)[C@@]2(C)CC[C@H]3[C@@H](C[C@@H](O)[C@@]4(O)CC=CC(=O)[C@]34C)[C@]12O	4.19	< 5.00	< 5.00	< 5.00	< 5.00	< 5.00	< 5.00
CC1=C(C)C(=O)O[C@@H]([C@@H](C)C2=C[C@@H]3O[C@@H](C)O[C@@]34[C@@H]3C[C@@H](O)[C@@]5(O)CC=CC(=O)[C@]5(C)[C@H]3CC[C@]24C)C1	4.95	< 5.00	< 5.00	< 5.00	< 5.00	< 5.00	< 5.00
CC(=O)O[C@H]1[C@@H]2O[C@]2([C@H](C)[C@H]2CC(C)=C(C)C(=O)O2)[C@@]2(C)CC[C@H]3[C@@H](C[C@H]4O[C@]45CC=CC(=O)[C@]35C)[C@@]12O	5.60	< 5.00	< 5.00	< 5.00	< 5.00	< 5.00	< 5.00
O=c1[nH]cc(F)c(=O)[nH]1 [FLUOROURACIL]	–	5.42	5.56	5.72	5.05	< 5.00	5.25
CC(=O)O[C@H]1C=C([C@H](C)[C@H]2CC(C)=C(C)C(=O)O2)[C@@]2(C)CC[C@H]3[C@@H](C[C@@H](O)[C@@]4(Cl)CC=CC(=O)[C@]34C)[C@]12O	5.47	6.32	5.32	5.47	6.38	6.38	6.29
CO[C@]12CC=CC(=O)[C@]1(C)[C@H]1CC[C@]3(C)C([C@H](C)[C@H]4CC(C)=C(C)C(=O)O4)=C[C@H](OC(C)=O)[C@]3(O)[C@@H]1C[C@H]2O	4.35	< 5.00	< 5.00	< 5.00	< 5.00	< 5.00	< 5.00
CC1=C(CO)C[C@H]([C@]2(C)OC(=O)[C@]34[C@H](O)C[C@H]5[C@@H](CC=C6CC=CC(=O)[C@@]65C)[C@]3(O)[C@H](O)C[C@H]24)OC1=O	4.76	< 5.00	< 5.00	< 5.00	< 5.00	< 5.00	< 5.00
CC(=O)O[C@H]1C[C@H]([C@H](C)[C@H]2CC(C)=C(C)C(=O)O2)[C@@]2(C)CC[C@H]3[C@@H](C[C@@H](O)[C@@]4(O)CC=CC(=O)[C@]34C)[C@H]12	4.75	4.94	< 5.00	< 5.00	< 5.00	< 5.00	< 5.00
CO[C@H]1C=C([C@H](C)[C@H]2CC(C)=C(C)C(=O)O2)[C@@]2(C)CC[C@H]3[C@@H](C[C@@H](O)[C@@]4(O)CC=CC(=O)[C@]34C)[C@@]12O	4.94	< 5.00	< 5.00	< 5.00	< 5.00	< 5.00	< 5.00
CC(=O)O[C@H]1C=C([C@H](C)[C@H]2CC(C)=C(C)C(=O)O2)[C@@]2(C)CC[C@H]3[C@@H](C[C@H]4O[C@]45CC=CC(=O)[C@]35C)[C@]12O	5.52	6.20	5.97	5.47	6.18	6.18	6.74
